Only some compounds are listed: those with a hit (about 12% of all), similar ones and a draw of the others.
Diaphorase act – diaphorase activation or chemical reduction counter-screen; Diaphorase/resazurin coupled assay, resorufin fluorescence, 16 min; active compounds read high; 1 = vehicle wells, 0 = NADH-free wells; activation factor at 20 µM; AID 1229; 190,000 compounds, 0.005% hits;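 active = diaphorase activity raised at least twofold by the compound at 20 µM; inactive = activation factor below 2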
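Assay system: Purified diaphorase enzyme from Clostridium kluyveri | Amount: Enzyme 0.07 U/mL final | Dosing: Compound 20 µM once, DMSO 1% | Timing: 16 min reaction at room temperature | Detection: Fluorescence, excitation 544 nm and emission 590 nm | Evaluation: Higher resorufin formation from activation or reduction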
Diaph inh CS – diaphorase inhibition or chemical oxidation counter-screen; 190,000 compounds, 0.69% hits; diaphorase resazurin-to-resorufin fluorescence, NADH, 16 min; bacterial (C. kluyveri) enzyme, not human; inhibition, % at 20 µM;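 active = primary screen inhibition at 20 µM above a set limit, cut at about 50% in these data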
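Detection: fluorescence of resorufin formed from resazurin, Ex 544/Em 590 nm; test system: Clostridium kluyveri diaphorase enzyme; amount: 0.14 U/mL diaphorase, enzyme working solution; times: 16-min room-temperature incubation before reading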
ROMK mod – human ROMK K+ channel modulation, primary screen | P48048 | Tet-inducible ROMK, thallium flux fluorescence; actives lie on both sides | B-score at 10 µM | 130,000 compounds, 2% hits | AID 1918;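 active = signal ratio slope over the read window, or its plate-corrected B-score, at least 3 SD from the plate mean, either direction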;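 also: B-score of the F/F0 ratio slope over 7 to 12 s after thallium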
WT yeast gro inh – growth inhibition of WT yeast, mitochondrial fusion screen; mitochondrial fusion phenotypic screen, WT strain; inhibition, % at 10 µM; 190,000 compounds, 2.1% hits; in the data active = inhibition above about 58%; tested in S. cerevisiae
Lmaj promast – Leishmania major promastigote growth inhibition; 200,000 compounds, 9% hits; Leishmania major promastigotes, resazurin fluorescence viability; inhibition, % at 10 µM; in the data active = inhibition above about 50%;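 also: promastigotes grown with compound for 44 hours at 28 °C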
Cl transport mod – KCC2 (human) Cl- transport modulation | Q9H2X9 | KCC2 cells, thallium flux FluoZin-2 fluorescence | B-score of Tl+ flux slope (higher = more flux/activation; lower = inhibition) at 10 µM | 190,000 compounds, 2.2% hits | AID 1456;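 active = thallium flux slope and its plate-corrected score both differing from the plate sample mean at a set confidence after two filtering rounds, in either direction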;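 also: slope of fluorescence scaled to starting intensity during 10 to 20 s after thallium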
A number is an active result; ! = not active in a repeat.

For COc1cccc2cc(C(C)N(CCCN3CCOCC3)C(=S)Nc3cccc(C)c3)oc12 (stereo not given) the results were Diaphorase act inactive, Diaph inh CS inactive, ROMK mod inactive, WT yeast gro inh inactive, Lmaj promast inactive and Cl transport mod inactive.
For O=C(Nc1cccc(C(F)(F)F)c1)c1cccnc1NCCc1ccccc1 the results were Diaphorase act inactive, Diaph inh CS inactive, WT yeast gro inh 86.9, Lmaj promast inactive and Cl transport mod inactive.
For O=C(O)CCC(=O)Nc1ccccc1C(=O)NCCc1ccccc1 the results were Diaphorase act inactive, Diaph inh CS inactive, ROMK mod inactive, WT yeast gro inh inactive, Lmaj promast 56 and Cl transport mod inactive.
`CCC(c1nnnn1C1CCCCC1)N(Cc1ccco1)Cc1cc2ccc(OC)cc2[nH]c1=O` (stereo not given) gave Diaphorase act inactive, Diaph inh CS inactive, WT yeast gro inh inactive, Lmaj promast 74 and Cl transport mod inactive.
For COCC(C)Nc1nc(C)c(C(C)=O)s1 (stereo not given) the results were Diaphorase act inactive, Diaph inh CS inactive, ROMK mod inactive, WT yeast gro inh inactive, Lmaj promast inactive and Cl transport mod inactive.
`COc1ccc(NC(=O)CC2C(=O)N(C)C(=S)N2Cc2ccncc2)cc1` (stereo not given) gave Diaphorase act inactive, Diaph inh CS inactive, ROMK mod inactive, WT yeast gro inh inactive, Lmaj promast inactive and Cl transport mod inactive.
For Cc1nc2nc(-c3ccccc3)cc(=O)n2[nH]1 the results were Diaphorase act inactive, Diaph inh CS inactive, WT yeast gro inh inactive, Lmaj promast inactive and Cl transport mod inactive.
`CC1CCCN(CCCOc2ccc(Br)cc2Cl)C1` (stereo not given) gave Diaphorase act inactive, Diaph inh CS inactive, ROMK mod inactive, WT yeast gro inh inactive, Lmaj promast 89.0 and Cl transport mod inactive.
`COc1ccc(-c2csc(NC(=O)c3ccc(OCC(=O)N4CCOCC4)c(OC)c3)n2)cc1OC` gave Diaphorase act inactive, Diaph inh CS inactive, WT yeast gro inh inactive, Lmaj promast 70.7 and Cl transport mod inactive.
Screening CNCCOc1ccc(Cl)c(Cl)c1 returned Diaphorase act inactive, Diaph inh CS inactive, WT yeast gro inh inactive, Lmaj promast inactive and Cl transport mod inactive.
O=C(Nc1ccc(Br)c(C(F)(F)F)c1)c1ccccc1 was read as Diaphorase act inactive, Diaph inh CS inactive, ROMK mod inactive, WT yeast gro inh 66, Lmaj promast 61 and Cl transport mod inactive.
Screening O=C(Nc1cc(Br)ccc1O)c1cnn2c(C(F)F)cc(C3CC3)nc12 returned Diaphorase act inactive, Diaph inh CS inactive, ROMK mod inactive, WT yeast gro inh inactive, Lmaj promast 51 and Cl transport mod inactive.
For CCOC(=O)c1cnc(Nc2nc3ccccc3o2)nc1CN1CCN(C)CC1 the results were Diaphorase act inactive, Diaph inh CS inactive, WT yeast gro inh inactive, Lmaj promast 76.5 and Cl transport mod inactive.
`COC(=O)c1cccc(NC(=O)Nc2ccc(Cl)c(Cl)c2)c1` gave Diaphorase act inactive, Diaph inh CS inactive, WT yeast gro inh inactive and Lmaj promast 87.
`O=C(NCCCN1CCOCC1)c1ccc(CSc2ccc(Cl)cc2)cc1` gave Diaphorase act inactive, Diaph inh CS inactive, ROMK mod inactive, WT yeast gro inh inactive, Lmaj promast 97 and Cl transport mod inactive.
O=C1c2[nH]nc(-c3ccccc3O)c2C(c2ccccc2F)N1Cc1ccco1 (stereo not given) was read as Diaphorase act inactive, Diaph inh CS inactive, ROMK mod inactive, WT yeast gro inh inactive and Lmaj promast 99.8.
`CC1=C(CC(=O)c2ccccc2)C(=O)c2ccccc2C1=O` gave Diaphorase act inactive, Diaph inh CS inactive, WT yeast gro inh inactive, Lmaj promast 94.0 and Cl transport mod inactive.
`COc1ccc(/C(C)=N/N=C(N)N)c(O)c1` gave Cl transport mod inactive.
COc1ccc(CCNC(=O)c2ccc(C)s2)cc1OC was read as Diaphorase act inactive, Diaph inh CS inactive, ROMK mod inactive, WT yeast gro inh inactive, Lmaj promast inactive and Cl transport mod inactive.
CC(C)=CCN1CCN(Cc2nc(-c3ccccc3)cs2)CC1CCO (stereo not given) was read as Diaphorase act inactive, Diaph inh CS inactive, ROMK mod inactive, WT yeast gro inh inactive and Lmaj promast 69.8.
